Experimental data reported in ChEMBL document CHEMBL1240521, “Design and synthesis of biphenyl derivatives as mushroom tyrosinase inhibitors” (Bioorg Med Chem, 2010).

biological target: T1, Tyrosinase (Agaricus bisporus, UniProt O42713); experiment: Competitive inhibition of mushroom tyrosinase after 30 mins by Lineweaver-Burke double reciprocal plot analysis
T1 sequence (O42713 whole entry): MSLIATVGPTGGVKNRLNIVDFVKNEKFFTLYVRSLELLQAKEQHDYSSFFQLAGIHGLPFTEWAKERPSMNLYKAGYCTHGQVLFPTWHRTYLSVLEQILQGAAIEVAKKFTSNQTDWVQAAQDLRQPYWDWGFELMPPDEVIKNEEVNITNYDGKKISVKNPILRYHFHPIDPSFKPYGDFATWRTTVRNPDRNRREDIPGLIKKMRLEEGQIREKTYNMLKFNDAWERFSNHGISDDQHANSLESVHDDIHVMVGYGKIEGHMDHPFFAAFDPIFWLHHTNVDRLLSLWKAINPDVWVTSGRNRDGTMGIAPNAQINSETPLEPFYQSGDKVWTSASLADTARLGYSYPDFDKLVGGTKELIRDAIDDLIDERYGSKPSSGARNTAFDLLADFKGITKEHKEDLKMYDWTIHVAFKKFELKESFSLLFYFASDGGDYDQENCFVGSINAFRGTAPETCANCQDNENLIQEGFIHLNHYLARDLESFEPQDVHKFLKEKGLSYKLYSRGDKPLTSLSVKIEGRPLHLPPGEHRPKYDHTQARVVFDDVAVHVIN
Procedure, shortened: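 Inhibition type and Ki were determined with respect to L-tyrosine as substrate, using mushroom tyrosinase with dopachrome read-out at 492 nm. Incubation was 30 min at 37 °C in 25 mM PBS, pH 6.8.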

For `COc1cc(-c2ccc(C(=O)O)cc2)cc(OC)c1O`, which Ki is on record?
Its Ki is 38 µM.

For `COc1cc(-c2ccc(C(=O)O)c(O)c2)cc(OC)c1O`, which Ki is on record?
Its Ki is 15 µM.

`COc1cc(-c2ccc(C(=O)NCc3ccccc3)c(O)c2)cc(OC)c1O` was tested. Which Ki did it give?
Its Ki is 60 µM.

`CCCCNC(=O)c1ccc(-c2cc(OC)c(O)c(OC)c2)cc1` was tested. Which Ki did it give?
Its Ki is 31 µM.

biological target: T1, Tyrosinase; experiment: Inhibition of mushroom tyrosinase after 30 mins

With `COc1cc(-c2ccc(C)c(O)c2)cc(OC)c1OC` as the compound, how does the IC50 read?
The IC50 was greater than 2000 µM.

With `COc1cc(-c2cc(F)cc(F)c2)cc(OC)c1OC` as the compound, how does the IC50 read?
Its IC50 is greater than 2000 µM.

With `COc1cc(-c2ccc(F)cc2F)cc(OC)c1OC` as the compound, how does the IC50 read?
The IC50 was greater than 2000 µM.

For `COc1cc(-c2ccc(F)c(F)c2)cc(OC)c1OC`, which IC50 is on record?
The IC50 was greater than 2000 µM.

Which IC50 does the source give for `COc1cc(-c2cccc(O)c2)cc(OC)c1OC` here?
The IC50 was greater than 2000 µM.

For `COc1cc(-c2ccccc2C)cc(OC)c1OC`, which IC50 is on record?
Its IC50 is greater than 2000 µM.

How did the IC50 turn out when `COc1cc(-c2ccc(C=O)c(O)c2)cc(OC)c1O` was run?
Its IC50 is 60 µM.

How did the IC50 turn out when `COc1cc(-c2ccc(C)c(O)c2)cc(OC)c1O` was run?
The IC50 was 90 µM.

`COc1cc(-c2cc(F)cc(F)c2)cc(OC)c1O` was tested. Which IC50 did it give?
The IC50 was 80 µM.

For `COc1cc(-c2ccc(F)cc2F)cc(OC)c1O`, which IC50 is on record?
Its IC50 is 60 µM.

`COc1cc(-c2ccc(F)c(F)c2)cc(OC)c1O` was tested. Which IC50 did it give?
The IC50 was 70 µM.

With `COc1cc(-c2cccc(OC)c2F)cc(OC)c1O` as the compound, how does the IC50 read?
The IC50 was 60 µM.

Which IC50 does the source give for `COc1cc(-c2cccc(O)c2F)cc(OC)c1O` here?
The IC50 was 80 µM.

`COc1cc(-c2cccc(O)c2)cc(OC)c1O` was tested. Which IC50 did it give?
Its IC50 is 90 µM.

`COc1cc(-c2ccccc2C)cc(OC)c1O` was tested. Which IC50 did it give?
Its IC50 is 170 µM.

`COc1cc(-c2ccc(C(=O)O)cc2)cc(OC)c1O` was tested. Which IC50 did it give?
Its IC50 is 50 µM.

With `COc1cc(-c2ccc(C=O)c(OCc3ccccc3)c2)cc(OC)c1OC` as the compound, how does the IC50 read?
The IC50 was greater than 2000 µM.

For `COc1cc(-c2ccc(C=O)c(O)c2)cc(OC)c1OC`, which IC50 is on record?
Its IC50 is greater than 2000 µM.

For `COc1cc(-c2ccc(C(=O)O)c(OCc3ccccc3)c2)cc(OC)c1OC`, which IC50 is on record?
The IC50 was greater than 2000 µM.

How did the IC50 turn out when `COc1cc(-c2ccc(C(=O)O)c(O)c2)cc(OC)c1OC` was run?
The IC50 was greater than 2000 µM.

For `CCOC(=O)c1ccc(-c2cc(OC)c(OC)c(OC)c2)cc1O`, which IC50 is on record?
The IC50 was greater than 2000 µM.

`COc1cc(-c2ccc(C(=O)NCc3ccccc3)c(OCc3ccccc3)c2)cc(OC)c1OC` was tested. Which IC50 did it give?
Its IC50 is greater than 2000 µM.

With `COc1cccc(-c2cc(OC)c(OC)c(OC)c2)c1F` as the compound, how does the IC50 read?
Its IC50 is greater than 2000 µM.

How did the IC50 turn out when `COc1ccc(C(C)=O)cc1-c1cc(OC)c(OC)c(OC)c1` was run?
Its IC50 is greater than 2000 µM.

For `COc1ccc(C(C)O)cc1-c1cc(OC)c(OC)c(OC)c1` (configuration not stated), which IC50 is on record?
The IC50 was greater than 2000 µM.

How did the IC50 turn out when `COc1cc(-c2cccc(OCc3ccccc3)c2)cc(OC)c1OC` was run?
Its IC50 is 550 µM.

How did the IC50 turn out when `COc1cc(-c2ccc(C(=O)O)cc2)cc(OC)c1OC` was run?
Its IC50 is greater than 2000 µM.

How did the IC50 turn out when `CCCCNC(=O)c1ccc(-c2cc(OC)c(OC)c(OC)c2)cc1` was run?
Its IC50 is greater than 2000 µM.

With `COc1cc(-c2ccc(C(=O)NCc3ccccc3)cc2)cc(OC)c1OC` as the compound, how does the IC50 read?
The IC50 was greater than 2000 µM.

For `COc1cc(-c2ccc(O)c(OCc3ccccc3)c2)cc(OC)c1OC`, which IC50 is on record?
Its IC50 is 170 µM.

How did the IC50 turn out when `COc1cc(-c2ccc(C(=O)O)c(O)c2)cc(OC)c1O` was run?
The IC50 was 20 µM.

How did the IC50 turn out when `CCOC(=O)c1ccc(-c2cc(OC)c(O)c(OC)c2)cc1O` was run?
The IC50 was 50 µM.

With `COc1cc(-c2ccc(C(=O)NCc3ccccc3)c(O)c2)cc(OC)c1O` as the compound, how does the IC50 read?
Its IC50 is 30 µM.

For `COc1ccc(C(C)=O)cc1-c1cc(OC)c(O)c(OC)c1`, which IC50 is on record?
Its IC50 is 140 µM.

Which IC50 does the source give for `COc1ccc(C(C)O)cc1-c1cc(OC)c(O)c(OC)c1` (configuration not stated) here?
Its IC50 is 190 µM.

With `CCCCNC(=O)c1ccc(-c2cc(OC)c(O)c(OC)c2)cc1` as the compound, how does the IC50 read?
The IC50 was 70 µM.

For `COc1cc(-c2ccc(C(=O)NCc3ccccc3)cc2)cc(OC)c1O`, which IC50 is on record?
The IC50 was 120 µM.

`COc1cc(-c2ccc(O[C@@H]3O[C@H](CO)[C@@H](O)[C@H](O)[C@H]3O)c(O)c2)cc(OC)c1O` [FORTUNEANOSIDE E] was tested. Which IC50 did it give?
Its IC50 is 140 µM.
